Screening results from PubChem BioAssay.
APOBEC3A inh – inhibitors of human APOBEC3A DNA deaminase; recombinant A3A, FAM/TAMRA ssDNA deamination fluorescence; actives 0.41% (n = 330,000); AID 493011; P31941; inhibition, % at 20 µM;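 active = at least 40% inhibition at 20 µM here, with at most 30% in a related deaminase screen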;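 note: plate controls were A3A with DMSO for no effect and wells lacking A3A enzyme for full effect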
Target sequence (P31941 whole entry, looked up): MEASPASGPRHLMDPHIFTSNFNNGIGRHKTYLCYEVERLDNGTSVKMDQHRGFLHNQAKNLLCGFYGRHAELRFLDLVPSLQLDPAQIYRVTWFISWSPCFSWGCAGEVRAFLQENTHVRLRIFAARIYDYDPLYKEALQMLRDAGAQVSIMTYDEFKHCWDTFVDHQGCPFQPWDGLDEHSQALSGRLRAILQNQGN
ABHD5-PLIN5 inh – ABHD5-PLIN5 protein interaction inhibition; Q00G26+Q8WTS1; Split G. princeps luciferase complementation, luminescence, 4 h; inhibition, % at 4 µM; actives 0.78% (n = 360,000); AID 602281;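 active = inhibition above the mean inhibition across every tested compound plus 3 SD, cut at about 22% in these data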;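 note: 0% = DMSO only wells and the 100% control is not disclosed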
PRMT1 inh – blocks human protein arginine methyltransferase 1 | inhibition, % at 2.79 µM | recombinant PRMT1, activity-based probe fluorescence polarization | actives 1.3% (n = 370,000);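 active = inhibition above about 21% made by adding two undisclosed values, limit read from the data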
core dimer inh – HCV core protein dimerization inhibition; TR-FRET GST/Flag-core106 dimerization, 1536-well; inhibition, % at 5 µM; actives 0.33% (n = 300,000);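 active = inhibition above the mean of all tested compounds plus 3 SD, set per screening campaign, cut at about 45% in these data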
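Assay system: Tagged HCV core106 pair (GST and Flag) | Buffer or medium: KF-containing HEPES buffer, pH 7.45, DTT, CHAPS, BSA | Also added: Eu donor and XL665 acceptor anti-tag antibodies | Dosing: One concentration, 5 µM, in 0.5% DMSO | Timing: 4 h at 22.5 °C | Technique: TR-FRET 671 and 617 nm emission | Repeats: Singlicate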
APOBEC3G inh – APOBEC3G (human) deaminase inhibition; recombinant A3G, ssDNA deamination FAM/TAMRA fluorescence; actives 0.28% (n = 330,000); inhibition, % at 20 µM; Q9HC16;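 active = inhibition of at least 40% at 20 µM, with no more than 30% in the related APOBEC3A deaminase screen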;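 note: plate controls were DMSO wells with A3G for no effect and wells lacking A3G enzyme for full effect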
Target sequence (Q9HC16 whole entry, looked up): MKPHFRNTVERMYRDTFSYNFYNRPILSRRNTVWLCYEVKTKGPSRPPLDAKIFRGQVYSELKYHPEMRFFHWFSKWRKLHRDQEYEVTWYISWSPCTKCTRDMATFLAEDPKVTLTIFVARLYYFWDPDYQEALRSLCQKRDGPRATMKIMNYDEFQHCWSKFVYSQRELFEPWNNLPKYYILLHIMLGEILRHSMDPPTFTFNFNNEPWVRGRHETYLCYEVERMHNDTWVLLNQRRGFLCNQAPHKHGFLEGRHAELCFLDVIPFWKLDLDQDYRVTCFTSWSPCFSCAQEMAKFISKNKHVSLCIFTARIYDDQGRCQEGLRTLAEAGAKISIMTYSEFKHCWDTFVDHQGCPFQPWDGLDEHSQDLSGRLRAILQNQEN
HCV NS3 hel inh – inhibitors of Hepatitis C virus NS3 helicase. NS3 helicase DNA unwinding, Cy5 molecular beacon fluorescence. AID 1800. inhibition, % at 10.9 µM. actives 0.56% (n = 290,000);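 active = inhibition above the mean of all tested compounds plus 3 SD, set per campaign, cut at about 35% in these data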;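 note: 0% = DMSO wells and 100% = thioflavine S control wells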
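Material: hepatitis C virus NS3 helicase domain fragment enzyme; measured by: Cy5 fluorescence, 0 and 60 min reads; control set: DMSO and thioflavine S; incubation: 60 min unwinding reaction at 25 °C after ATP addition; read-out basis: % inhibition from 60/0 min fluorescence ratio, DMSO 0%, thioflavine S 100%; repeats: singlicate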
* hit, by the source's call; · = no result given. Rows were chosen to be rich in hits. Some 2.9% of all compounds tested hit in one or more screens of this group.

SMILES	APOBEC3A inh	ABHD5-PLIN5 inh	PRMT1 inh	core dimer inh	APOBEC3G inh	HCV NS3 hel inh
CCCCn1c(SCC(=O)Nc2cc(C)on2)nc2ccccc2c1=O	-1.3	-8.8	0.1	73.2*	-5.5	3.2
COc1cccc(N2CC(C)Cn3c2nc2c3c(=O)[nH]c(=O)n2C)c1 (stereo not drawn)	-4.3	10.2	0.5	·	-7.3	-2.6
O=C(Nc1ccc2nc(-c3ccco3)c(-c3ccco3)nc2c1)N1CCN(c2ccccn2)CC1	42.7*	19.9	48.0*	24.5	-5.1	16.7
Cc1ccccc1CS(=O)(=O)Cc1ccc(C(=O)Nc2cccc(Cl)c2F)o1	·	·	-3.5	·	·	·
c1ccc(OCc2nnc3sc(C4COc5ccccc5O4)nn23)cc1 (stereo not drawn)	11.3	-10.8	8.5	51.1*	7.1	11.6
O=C(NCc1ccccc1)[C@@H]1CCCN1C(=O)[C@H]1CCCN1C(=O)c1cc(F)cc(F)c1	·	·	-4.5	·	·	·
CCCOc1ccc(N2C(=O)CC(N(CCC)C(=O)CCC(=O)O)C2=O)cc1 (stereo not drawn)	-2.9	-5.9	-0.5	-2.7	-5.8	1.6
O=C(COC(=O)C1CCCCC1C(=O)N1CCc2ccccc21)NCc1ccco1 (stereo not drawn)	13.4	2.6	0.2	82.8*	8.3	17.9
CCOC(=O)c1cc2c(=O)n3ccccc3nc2n(Cc2ccco2)c1=NC(=O)c1cccnc1	5.3	21.8	20.6	6.0	5.2	13.4
CC(CC(=O)O)Nc1ccccc1O (stereo not drawn)	-4.3	-7.1	23.1*	-2.1	-2.1	13.3
Cc1c(NC(=O)Nc2ccc(F)cc2F)c(=O)n(-c2ccccc2)n1C	-0.7	3.3	0.8	-1.0	-3.0	12.6
O=C(/C=C1\NC2(CCCC2)Cc2ccccc21)N1CCOCC1	-4.2	2.3	27.5*	0.8	0.8	-4.8
CN(C)C1=NCC(CSC(=N)N)S1 (stereo not drawn)	2.2	-7.4	24.6*	-1.2	-2.0	-2.9
CCCc1cc(=O)[nH]c(SCC(=O)c2ccc(S(=O)(=O)N3CCCC3)cc2)n1	-0.7	-5.3	22.0*	0.8	-2.8	0.7
CC1=C(C#N)C(=O)N(C2CCS(=O)(=O)C2)C(=O)/C1=C\c1ccco1 (stereo not drawn)	97.7	·	·	77.7*	89.3	5.8
O=C(CCc1ccccc1)n1nc(-c2ccco2)nc1SCc1ccccc1	·	-1.4	8.8	·	·	21.9
COC(=O)c1ccn(CC(=O)NC2CCCCC2)n1	-0.1	-12.6	-3.8	-13.6	-2.8	1.0
Oc1ccc(O)c(Cc2nc3ccccc3s2)c1	0.2	6.6	49.4*	-3.1	-5.0	13.1
CCOC(=O)c1sc(NC(=O)CSc2nc(C)cc(C)n2)c(C#N)c1C	4.7	-2.3	-2.0	4.6	-4.0	6.3
Cc1cc(C)c(-c2csc(NC(=O)C3=NN(c4ccccc4)C(=O)CC3)n2)c(C)c1	9.3	-1.2	-3.9	46.2*	-1.6	8.6
O=C(Nc1nnc(SCc2ccccn2)s1)C1CC(=O)N(c2ccc(F)cc2)C1 (stereo not drawn)	-0.5	-7.1	0.6	54.7*	-8.3	26.8
CC(C)C[C@H](NC(=O)c1ccc(Cl)cc1Cl)C(=O)N1CCC[C@H]1C(=O)NCc1ccccc1	·	·	1.4	·	·	·
Cc1ccc(S(=O)(=O)NCCSCc2ccco2)cc1	-4.1	0.2	1.9	0.1	-8.7	0.4
CCCCn1c(N)c(N(CCC(C)C)C(=O)C2CC(=O)N(c3ccc4c(c3)OCCO4)C2)c(=O)[nH]c1=O (stereo not drawn)	12.2	-6.7	-0.1	-2.1	-2.3	2.1
COc1ccc(NC(=O)CSCC(=O)N(C)CC(=O)Nc2cccc3ccccc23)cc1	16.9	2.6	-2.4	1.6	-3.8	·
SMILES	APOBEC3A inh	ABHD5-PLIN5 inh	PRMT1 inh	core dimer inh	APOBEC3G inh	HCV NS3 hel inh
O=C(O)c1ccccc1NS(=O)(=O)c1ccc(NNC(=S)Nc2ccc(OC(F)F)cc2)c([N+](=O)[O-])c1	·	-7.9	23.2*	·	·	9.9
COc1ccccc1/C=C1\SC(=S)N(CCC(=O)Nc2nnc(C)s2)C1=O	-2.5	-6.0	6.5	-0.3	-10.9	-0.5
CSc1nc(SCCO)c2sc3nc(-c4ccco4)c4c(c3c2n1)CC(C)(C)OC4	·	15.8	22.1*	·	·	31.3
O=C(NN1C(=O)/C(=C/c2cccs2)SC1=S)c1ccccc1	0.5	-4.9	·	-6.0	0.4	12.2
O=C(/C=C/c1ccc(O)cc1)c1ccccc1	-5.8	15.8	-1.2	2.9	-4.2	19.0
Cc1nn2c(nc1=O)SCC(c1ccccc1)=N2	-1.8	-1.8	23.7*	-3.8	-8.0	6.2
Cc1ccc(S(=O)(=O)N(CC(=O)NC2CCC(C)CC2)c2cc(C)cc(C)c2)cc1 (stereo not drawn)	·	·	-3.4	·	·	·
Cc1ccc(S(=O)(=O)Nc2cc(C(C(=O)OC(C)C)C(=O)C(F)(F)F)c(O)c3ccccc23)c(C)c1 (stereo not drawn)	-2.4	16.2	25.4*	16.4	-6.1	20.7
O=C(CN1C(=O)/C(=C/c2cccc(Br)c2)SC1=S)NC1=NCCS1	-1.8	1.4	15.0	49.6*	-4.8	14.0
COc1cccc(-c2noc(Cn3nc(C)c([N+](=O)[O-])c3C)n2)c1	4.7	1.8	23.2*	5.6	9.4	-7.8
O=C(NCc1ccccc1)c1ccc2nc(-c3ccco3)c(-c3ccco3)nc2c1	91.3	24.3*	44.5*	72.7*	86.4	23.8
C=C1CC2(OC1=O)c1ccccc1CCc1ccccc12	·	59.6*	11.9	·	·	·
O=C(NCCNC(=O)c1ccc(-c2cc(Cl)ccc2Cl)o1)c1cnccn1	·	14.2	4.6	·	·	·
COc1cccc(CCc2nnc(N)s2)c1	-5.0	3.1	22.6*	5.3	-4.9	-5.9
CSc1ccccc1NC(=O)Cn1nnc(-c2ccc(S(C)(=O)=O)cc2)n1	-4.2	-2.4	2.2	6.1	-9.2	-0.8
CN(C)S(=O)(=O)c1cccc(NC(=O)COC(=O)c2ccc3ccccc3n2)c1	2.3	9.2	-7.8	·	-2.9	·
